From the array DNA melting data of Ke et al. (doi:10.1101/2024.01.08.574731)

Tests used:
[1] = folding enthalpy; higher = less favourable; fluorescence melt of hairpins on a sequencing array, two-state fit; conditions: sodium 0.088 M
In short: (§1)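 Folding enthalpy and melting temperature come from bootstrapped two-state fits to Cy3 fluorescence of library hairpins carrying annealed Cy3 and quencher oligos on a sequenced MiSeq flow cell. Imaging was done in 50 mM Na-HEPES pH 8.0, 25 mM NaCl, stepping by 2.5 °C up to 60 °C, and signals were normalised to pre-quench Cy3 and to control constructs. Results of four replicates were combined by inverse variance, and fitted temperatures were raised by 9.35 °C to match UV melts.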

[2] = melting temperature; fluorescence melt of hairpins on a sequencing array, two-state fit, raised by 9.35 °C to match UV melts; conditions: sodium 0.088 M
In short: as §1

Row | Sequence | folding enthalpy [1] | Tm [2]
1 | GTTGTTCCGAAAGGAAAC (((..(((....)))))) | -20.5 kcal/mol | 49.1 °C
2 | GTTGTTCGAAAGAATAAC (((.(((....))).))) | -31.6 kcal/mol | 45.6 °C
3 | GTTGTTGAAAAACAAC ((((((....)))))) | -38.2 kcal/mol | 51.9 °C
4 | GTTGTTGCGAAAGCAAAC (((..(((....)))))) | -21.7 kcal/mol | 53.1 °C
5 | GTTGTTGGAAACAACAGC (.(((((....))))).) | -13.2 kcal/mol | 52.8 °C
6 | GTTGTTGGAAACAGCAAC ((((.((....)).)))) | -16.7 kcal/mol | 45.3 °C
7 | GTTGTTGGAAACGACAAC (((((.(....).))))) | -8.7 kcal/mol | 48.4 °C
8 | GTTGTTTCGAAAGAAAAC (((..(((....)))))) | -32.9 kcal/mol | 41.8 °C
9 | GTTTAACGAAAGTTAAC (((.(((....)))))) | -14.6 kcal/mol | 37.1 °C
10 | GTTTACCGAAAGGTGAAC (((.(((....))).))) | -33 kcal/mol | 51.4 °C
11 | GTTTACGAAAGTAAAAAC ((((((....)))..))) | -12 kcal/mol | 29.5 °C
12 | GTTTACGAAAGTAAAAC ((((((....))).))) | -16.8 kcal/mol | 38.4 °C
13 | GTTTACGAAAGTATAAC ((((((....))).))) | -12.8 kcal/mol | 32.4 °C
14 | GTTTAGCCGAAAGGCAAC (((..(((....)))))) | -8.63 kcal/mol | 33.7 °C
15 | GTTTAGCGAAAGCTCAAC (((.(((....))).))) | -20.6 kcal/mol | 41.7 °C
16 | GTTTAGGCGAAAGCCAAC (((..(((....)))))) | -10.1 kcal/mol | 33.3 °C
17 | GTTTATGGAAACATGAAC (((.(((....))).))) | -31.3 kcal/mol | 35.7 °C
18 | GTTTCCACGAAAGTGAAC (((..(((....)))))) | -8.62 kcal/mol | 27.2 °C
19 | GTTTCCGCGAAAGCGAAC (((..(((....)))))) | -9.18 kcal/mol | 23.6 °C
20 | GTTTCCGGAAACGGAAAC (((((((....))))))) | -46.4 kcal/mol | 64.6 °C
21 | GTTTCGCGAAAGCGTAAC (((.(((....))).))) | -21.9 kcal/mol | 48.6 °C
22 | GTTTCGGAAACGAAAC ((((((....)))))) | -35.9 kcal/mol | 56.9 °C
23 | GTTTCTGGAAACAGGAAC (((.(((....))).))) | -30.4 kcal/mol | 43.6 °C
24 | GTTTGACCGAAAGGTAAC (((..(((....)))))) | -11.6 kcal/mol | 32.4 °C

Row | Sequence | folding enthalpy [1] | Tm [2]
25 | GTTTGAGAAATCAAAC ((((((....)))))) | -27.6 kcal/mol | 47 °C
26 | GTTTGAGGAAACTCAAGC (.(((((....))))).) | -25.1 kcal/mol | 40.5 °C
27 | GTTTGAGGAAACTCGAAC (((.(((....))).))) | -31.7 kcal/mol | 45.6 °C
28 | GTTTGCCGAAAGGCAAC (((.(((....)))))) | -10.7 kcal/mol | 50.4 °C
29 | GTTTGCCGAAAGGCGAAC (((.(((....))).))) | -28.3 kcal/mol | 61.9 °C
30 | GTTTGCGAAAGCAACAAC ((((((....)))..))) | -9.1 kcal/mol | 33.7 °C
31 | GTTTGCGAAAGCACAAAC ((((((....)))..))) | -12.3 kcal/mol | 31.6 °C
32 | GTTTGCGAAAGCATGAAC ((((((....)))..))) | -8.14 kcal/mol | 26.4 °C
33 | GTTTGGCGAAAGCCAAC (((.(((....)))))) | -11.1 kcal/mol | 48.7 °C
34 | GTTTGGCGAAAGCCTAAC (((.(((....))).))) | -21.8 kcal/mol | 51 °C
35 | GTTTGGGCGAAAGCCAAC (((..(((....)))))) | -10.8 kcal/mol | 36.1 °C
36 | GTTTGTCGAAAGACAAC (((.(((....)))))) | -14.3 kcal/mol | 47.5 °C
37 | GTTTGTCGAAAGACCAAC (((.(((....))).))) | -26.1 kcal/mol | 37.9 °C
38 | GTTTGTCGAAAGACTAAC (((.(((....))).))) | -23.9 kcal/mol | 45.8 °C
39 | GTTTGTGGAAACGTAAAC ((((..(....)..)))) | -13.6 kcal/mol | 29.1 °C
40 | GTTTTACGAAAGTACAAC (((.(((....))).))) | -25.8 kcal/mol | 35.5 °C
41 | GTTTTAGGAAACTAAAAC (((((((....))))))) | -41.9 kcal/mol | 48.4 °C
42 | GTTTTAGGAAACTAGAAC (((.(((....))).))) | -11.5 kcal/mol | 27.9 °C
43 | GTTTTAGGAAACTGAAAC ((((.((....)).)))) | -22.1 kcal/mol | 35.2 °C
44 | GTTTTCGAAAGAAAAC ((((((....)))))) | -29.2 kcal/mol | 57.4 °C
45 | GTTTTCGGAAACGAAGAC ((.((((....)))).)) | -28.8 kcal/mol | 42.5 °C
46 | GTTTTCTCGAAAGAGAAC (((..(((....)))))) | -15.3 kcal/mol | 34.7 °C
47 | GTTTTGCGAAAGCATAAC (((.(((....))).))) | -25.4 kcal/mol | 45.3 °C
48 | GTTTTGGCGAAAGCCAAC (((..(((....)))))) | -8.06 kcal/mol | 38.6 °C

Row | Sequence | folding enthalpy [1] | Tm [2]
49 | GTTTTGGGAAACCGAAAC ((((.((....)).)))) | -38.3 kcal/mol | 45.7 °C
50 | GTTTTGGGAAACTGAAAC ((((..(....)..)))) | -12.2 kcal/mol | 31.4 °C
51 | GTTTTTCGAAAGAATAAC (((.(((....))).))) | -28.1 kcal/mol | 34.7 °C
52 | GTTTTTGGAAACAGAAAC ((((.((....)).)))) | -28.1 kcal/mol | 32.7 °C
53 | TAAACGAAAGTTTA (((((....))))) | -15.4 kcal/mol | 41.5 °C
54 | TACCTGAAAAGGTA (((((....))))) | -14.8 kcal/mol | 41.3 °C
55 | TACGAGAAATCGTA (((((....))))) | -14.9 kcal/mol | 37.5 °C
56 | TACTCGAAAGAGTA (((((....))))) | -18.1 kcal/mol | 47.1 °C
57 | TAGCAGAAATGCTA (((((....))))) | -14 kcal/mol | 38.1 °C
58 | TAGCGGAAACGCTA (((((....))))) | -15.9 kcal/mol | 54.3 °C
59 | TAGGGGAAACCCTA (((((....))))) | -15.3 kcal/mol | 40.2 °C
60 | TATCTGAAAAGATA (((((....))))) | -11.5 kcal/mol | 29.8 °C
61 | TATGTGAAAACATA (((((....))))) | -12.4 kcal/mol | 35.3 °C
62 | TATTGGAAACAATA (((((....))))) | -5.94 kcal/mol | 25.5 °C
63 | TCAAGGAAACTTGA (((((....))))) | -8.95 kcal/mol | 32 °C
64 | TCACGGAAACGTGA (((((....))))) | -19.9 kcal/mol | 50.9 °C
65 | TCCCGGAAACGGGA (((((....))))) | -19.7 kcal/mol | 60.7 °C
66 | TCCGAGAAATCGGA (((((....))))) | -19.6 kcal/mol | 46.4 °C
67 | TCCGGGAAACCGGA (((((....))))) | -20.2 kcal/mol | 53.2 °C
68 | TCCGTGAAAACGGA (((((....))))) | -18 kcal/mol | 53.8 °C
69 | TCCTCGAAAGAGGA (((((....))))) | -17.6 kcal/mol | 52.7 °C
70 | TCGAGGAAACTCGA (((((....))))) | -18.8 kcal/mol | 48 °C
